14 compounds from ChEMBL document CHEMBL1152189, “Beta-C-glycosiduronic acids and beta-C-glycosyl compounds: new PTP1B inhibitors” (Bioorg Med Chem Lett, 2008) can be followed below.

The target of assay [1] is T1, Tyrosine-protein phosphatase non-receptor type 1 (Homo sapiens) (UniProt P18031).
T1 sequence (whole entry): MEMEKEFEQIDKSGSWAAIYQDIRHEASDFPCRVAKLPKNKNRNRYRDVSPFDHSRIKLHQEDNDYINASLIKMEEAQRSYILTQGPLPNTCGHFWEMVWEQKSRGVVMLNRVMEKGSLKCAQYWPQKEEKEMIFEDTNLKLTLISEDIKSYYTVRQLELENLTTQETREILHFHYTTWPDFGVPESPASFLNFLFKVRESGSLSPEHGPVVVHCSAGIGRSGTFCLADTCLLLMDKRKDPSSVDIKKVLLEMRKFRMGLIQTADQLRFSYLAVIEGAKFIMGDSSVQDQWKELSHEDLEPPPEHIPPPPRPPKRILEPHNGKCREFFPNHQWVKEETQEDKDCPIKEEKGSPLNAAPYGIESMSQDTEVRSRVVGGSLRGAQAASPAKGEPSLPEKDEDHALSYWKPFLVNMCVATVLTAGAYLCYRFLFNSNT
Briefly: Inhibition of recombinant PTP1B at 20 ug/mL. A digest of the protocol:
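pNPP hydrolysis by recombinant enzyme in 50 mM MOPS pH 6.5 with 2 mM pNPP. Read continuously at 405 nm for 2 min at 30 °C, and initial rate taken from early linear region. Inhibitor tested at 20 μg/mL. Mean of three experiments.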

In assay [2] the target is T2, Tyrosine-protein phosphatase non-receptor type 1 (Homo sapiens, UniProt P18031).
T2 sequence (P18031 whole entry): T1 sequence (whole entry)
As to the kind of experiment: Inhibition of recombinant PTP1B. A digest of the protocol:
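Recombinant enzyme, 30 nM, with 2 mM pNPP in 50 mM MOPS pH 6.5. Hydrolysis followed continuously at 405 nm for 2 min at 30 °C, and initial rate taken from early linear region. Inhibitor diluted around estimated IC50. IC50 from nonlinear fit of % inhibition vs [I] with Hill equation. Mean of three experiments, SD given.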

Structures are written as SMILES. pIC50: −log10 of the molar value.

One may read the inhibition as the percentage by which the read-out fell short of the control. In general, pIC50 refers to −log10 of the IC50, conventionally taken in molar units. With `COc1ccc(OC)c([C@@H]2O[C@H](CNC(=O)c3ccccc3C(=O)O)[C@@H](OC(=O)c3ccccc3)[C@H](OC(=O)c3ccccc3)[C@H]2OC(=O)c2ccccc2)c1`, the inhibition in assay [1] is 99.7%. Besides, the pIC50 in assay [2] is 5.61. For `COc1ccc(OC)c([C@@H]2O[C@H](CNC(=O)c3ccccc3)[C@@H](OC(C)=O)[C@H](OC(=O)c3ccccc3)[C@H]2OC(=O)c2ccccc2)c1`, in that order: 83.4% and 5.34. Take `CC(=O)O[C@H]1[C@@H](OC(C)=O)[C@@H](C(=O)O)O[C@@H](C2=CC(=O)c3ccccc3C2=O)[C@@H]1OC(C)=O`: the inhibition in assay [1] was determined as 88.2%. In assay [2], the negative logarithm of the IC50 (pIC50) is 4.78. For `CC(=O)O[C@H]1[C@@H](OC(C)=O)[C@@H](C(=O)O)O[C@@H](C2=CC(=O)C=CC2=O)[C@@H]1OC(C)=O` the same measures were 70.3% and 4.56. With `COc1cc([C@@H]2O[C@H](CNC(=O)c3ccccc3C(=O)O)[C@@H](OC(=O)c3ccccc3)[C@H](OC(=O)c3ccccc3)[C@H]2OC(=O)c2ccccc2)c(OC)c2ccccc12`, the inhibition in assay [1] is 92.1%. The pIC50 in assay [2] was 6.11. On to `COc1ccc(OC)c([C@@H]2O[C@H](CNC(=O)c3ccccc3)[C@@H](O)[C@H](OC(=O)c3ccccc3)[C@H]2OC(=O)c2ccccc2)c1`, for which the inhibition in assay [1] came out at 94.9%. For the same compound, in assay [2], the pIC50 is 5.38. For `CC(=O)O[C@@H]1[C@@H](OC(C)=O)[C@H](C2=CC(=O)c3ccccc3C2=O)O[C@H](C(=O)O)[C@H]1OC(C)=O` the same measures were 83.1% and 4.80. For the compound `COc1ccc(OC)c([C@@H]2O[C@H](CNC(=O)c3ccccc3)[C@@H](OC(C)=O)[C@H](OC(C)=O)[C@H]2OC(C)=O)c1`, the inhibition in assay [1] turned out to be 12.1%. For the compound `O=C(O[C@H]1[C@@H](OC(=O)c2ccccc2)[C@@H](C(=O)O)O[C@@H](C2=CC(=O)c3ccccc3C2=O)[C@@H]1OC(=O)c1ccccc1)c1ccccc1`, in assay [1], the inhibition is 99.5%. In assay [2], the pIC50 is 5.95. Take `CC(=O)O[C@@H]1[C@@H](OC(C)=O)[C@H](C2=CC(=O)C=CC2=O)O[C@H](C(=O)O)[C@H]1OC(C)=O`: the inhibition in assay [1] was 84.7%. The pIC50 in assay [2] is 4.69.

For the compound `COc1cc([C@@H]2O[C@H](CN=[N+]=[N-])[C@@H](OC(=O)c3ccccc3)[C@H](OC(=O)c3ccccc3)[C@H]2OC(=O)c2ccccc2)c(OC)c2ccccc12`, in assay [1], the inhibition worked out at 96.5%. Moreover, the negative logarithm of the IC50 (pIC50) in assay [2] is 5.63. Turning to `CC(=O)O[C@@H]1[C@@H](OC(C)=O)[C@H](C2=CC(=O)C=CC2=O)O[C@H](CNC(=O)c2ccccc2)[C@H]1OC(C)=O`, the inhibition in assay [1] came out at 26.6%. Turning to `O=C1C=CC(=O)C([C@@H]2O[C@H](CNC(=O)c3ccccc3)[C@@H](O)[C@H](OC(=O)c3ccccc3)[C@H]2OC(=O)c2ccccc2)=C1`, the inhibition in assay [1] turned out to be 94.1%. Moreover, in assay [2], the pIC50 was 5.28. For the compound `COc1ccc(OC)c([C@@H]2O[C@H](COC(C)=O)[C@H](NC(=O)c3ccccc3C(=O)O)[C@H](OC(C)=O)[C@H]2OC(C)=O)c1`, the inhibition in assay [1] came to 49.5%.
